According to ChEMBL document CHEMBL1159128, “Structure-activity relationship of C5-curcuminoids and synthesis of their molecular probes thereof” (2010):

These compounds were tested on DLD-1 (assay: Cytotoxicity against human DLD1 cells). Settings: not given.
Type: functional
For `O=C(/C=C/c1ccc2c(c1)OCO2)/C=C/c1ccc2c(c1)OCO2`, the GI50 was > 50 µM. `COc1ccc(/C=C/C(=O)/C=C/c2ccc(OC)c(OC)c2)cc1OC` was tested, and the GI50 was 2 µM. `COc1cc(/C=C/C(=O)CC(=O)/C=C/c2ccc(O)c(OC)c2)ccc1O` [CURCUMIN] gave a GI50 of 8 µM.

What follows are compounds tested on HCT-116 (assay: Growth inhibition of human HCT116 cells after 48 hrs by MTS assay). Settings: HCT-116, 48 h.
Type: functional
How it was run: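 Vehicle controls received 1% DMSO alone. Growth in treated wells was expressed as a percentage of this control and plotted against concentration, and the mean growth-inhibitory concentration (GI50) was read from the curve.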
For `COc1ccc(/C=C/C(=O)CCc2ccc(OC)c(OC)c2)cc1OC`, the GI50 was > 50 µM. `COc1cc(/C=C/C(=O)/C=C/c2cc(OC)c(OCCO)c(OC)c2)cc(OC)c1OC` was tested, and the GI50 was 1.7 µM. Work on `COc1cc(OC)c(OC)cc1/C=C/C(=O)/C=C/c1cc(OC)c(OC)cc1OC` yielded a GI50 of 2 µM. `COc1ccc(/C=C/C(=O)/C=C/c2ccc(OC)c(OC)c2)cc1OC` gave a GI50 of 1.5 µM. `COc1ccccc1/C=C/C(=O)/C=C/c1ccccc1OC` gave a GI50 of 4 µM. Compound `C#CCOc1c(OC)cc(/C=C/C(=O)/C=C/c2cc(OC)c(OC)c(OC)c2)cc1OC` has a GI50 of 1.8 µM. For `COc1cc(/C=C/C(=O)/C=C/c2cc(OC)c(OCCN=[N+]=[N-])c(OC)c2)cc(OC)c1OC`, the GI50 was 9.7 µM. Work on `COc1cc(/C=C/C(=O)/C=C/c2cc(OC)c(OCCO)c(OC)c2)cc(OC)c1OCCO` yielded a GI50 of 0.5 µM. `COc1ccc(/C=C/C(=O)/C=C(O)/C=C/c2ccc(OC)c(OC)c2)cc1OC` gave a GI50 of 2 µM. With `COc1cc(/C=C/C(=O)/C=C/c2ccc(OC)c(OC)c2)ccc1O` the GI50 was 0.7 µM. `COc1ccc(OC)c(/C=C/C(=O)/C=C/c2cc(OC)ccc2OC)c1` showed a GI50 of 8.1 µM. `O=C(/C=C/c1cc(O)cc(O)c1)/C=C/c1cc(O)cc(O)c1` showed a GI50 of 1.5 µM. In the case of `COc1ccc(/C=C/C(/C=C/c2ccc(OC)c(OC)c2)=NO)cc1OC`, the GI50 is reported as > 50 µM. `COc1ccc(OC)c(OC)c1/C=C/C(=O)/C=C/c1c(OC)ccc(OC)c1OC` was tested, and the GI50 was 2.3 µM. With `CCOC(C)Oc1cccc(/C=C/C(=O)/C=C/c2cc(OC)c(OC)c(OC)c2)c1` (configuration not stated) the GI50 was 1.4 µM. Work on `COc1cc(/C=C/C(=O)/C=C/c2cccc(OC(=O)C34CC5CC(CC(C5)C3)C4)c2)cc(OC)c1OC` yielded a GI50 of 7.6 µM. Compound `COc1cc(/C=C/C(=O)/C=C/c2cccc(C#Cc3ccccc3)c2)cc(OC)c1OC` has a GI50 of 8.1 µM. With `COc1ccc(/C=C/C(=O)/C=C/c2ccc(OC)c(OC)c2OC)c(OC)c1OC` the GI50 was 3.5 µM. `COc1cc(/C=C/C(=O)/C=C/c2cccc(Cl)c2)cc(OC)c1OC` was tested, and the GI50 was 17 µM. `COc1cc(OC)c(OC)cc1/C=C/C(=O)/C=C/c1cc(OC)c(OC)c(OC)c1` was tested, and the GI50 was 3.3 µM. `COc1cc(/C=C/C(=O)/C=C/c2cccc(O)c2)cc(OC)c1OC` showed a GI50 of 0.9 µM. `COc1cc(/C=C/C(=O)/C=C/c2cc(OC)c(OCc3cn(CCCCCCCCCOC(=O)CCC4=[N+]5C(=Cc6c(C)cc(C)n6[B-]5(F)F)C=C4)nn3)c(OC)c2)cc(OC)c1OC` was tested, and the GI50 was 15 µM. With `COc1cc(OC)c(OC)c(OC)c1/C=C/C(=O)/C=C/c1c(OC)cc(OC)c(OC)c1OC` the GI50 was > 50 µM. For `COc1ccc(/C=C/C(=O)/C=C/c2ccc(OC)cc2OC)c(OC)c1`, the GI50 was > 50 µM. `COc1cc(/C=C/C(=O)/C=C/c2ccc(O)c(OC)c2)ccc1O` gave a GI50 of 15 µM. With `COc1cc(/C=C/C(=O)/C=C/c2cc(OC)c(OC)c(OC)c2)cc(OC)c1OC` the GI50 was 0.3 µM. `COc1cc(/C=C/C(=O)/C=C/c2cc(OC)c(OCc3cn(Cc4ccc(OC5CCCCO5)cc4)nn3)c(OC)c2)cc(OC)c1OC` (configuration not stated) gave a GI50 of 0.3 µM. Compound `COCOc1c(OC)cc(/C=C/C(=O)/C=C/c2cc(OC)c(OCOC)c(OC)c2)cc1OC` has a GI50 of 0.3 µM. With `COc1ccc(/C=C/C(=O)/C=C/c2ccc(OC)c(O)c2)cc1O` the GI50 was 0.8 µM. For `COc1cc(/C=C/C(=O)/C=C/c2cccc(OC(c3ccccc3)(c3ccccc3)c3ccccc3)c2)cc(OC)c1OC`, the GI50 was 8.5 µM. With `COc1cc(/C=C/C(=O)/C=C/c2cc(OC)c(OCC(=O)O)c(OC)c2)cc(OC)c1OC` the GI50 was 38 µM. With `COc1cccc(OC)c1/C=C/C(=O)/C=C/c1c(OC)cccc1OC` the GI50 was 9 µM. `COc1cc(/C=C/C(=O)/C=C/c2cc(OC)c(OCc3cn(CCCCCCCCCCOC(=O)CSCc4c(C)n5c(C)c(C)c(=O)n5c4=O)nn3)c(OC)c2)cc(OC)c1OC` gave a GI50 of 2.6 µM. With `COCOc1ccc(/C=C/C(=O)/C=C/c2ccc(OCOC)c(OCOC)c2)cc1OCOC` the GI50 was 0.8 µM. With `COc1cc(/C=C/C(=O)/C=C/c2cc(OC)c(OCCN=[N+]=[N-])c(OC)c2)cc(OC)c1OCCN=[N+]=[N-]` the GI50 was 7.6 µM. `COc1cccc(/C=C/C(=O)/C=C/c2cc(OC)c(OC)c(OC)c2)c1` was tested, and the GI50 was 6.9 µM. In the case of `COc1cc(/C=C/C(=O)/C=C/c2ccc(OC)c(OC)c2OC)cc(OC)c1OC`, the GI50 is reported as 1.9 µM. In the case of `COc1ccc(CCC(=O)CCc2ccc(OC)c(OC)c2)cc1OC`, the GI50 is reported as > 50 µM. `CCCCCCCCCCCCCCOc1cccc(/C=C/C(=O)/C=C/c2cc(OC)c(OC)c(OC)c2)c1` was tested, and the GI50 was > 50 µM. `COc1ccc(/C=C/C(=O)/C=C/c2ccc(OC)cc2)cc1` showed a GI50 of 9 µM. Work on `COc1cc(/C=C/C(=O)/C=C/c2ccccc2)cc(OC)c1OC` yielded a GI50 of 4.4 µM. In the case of `C#CCOc1c(OC)cc(/C=C/C(=O)/C=C/c2cc(OC)c(OCC#C)c(OC)c2)cc1OC`, the GI50 is reported as 0.3 µM. With `COc1cc(/C=C/C(=O)/C=C/c2cc(OC)c(O)c(OC)c2)cc(OC)c1O` the GI50 was 0.8 µM. With `COc1ccc(/C=C/C(=O)/C=C/c2cc(OC)c(OC)c(OC)c2)cc1OC` the GI50 was 0.4 µM. `COc1cccc(/C=C/C(=O)/C=C/c2cccc(OC)c2OC)c1OC` gave a GI50 of 1.3 µM. With `COC(=O)COc1c(OC)cc(/C=C/C(=O)/C=C/c2cc(OC)c(OC)c(OC)c2)cc1OC` the GI50 was 7 µM. In the case of `COCOc1cccc(/C=C/C(=O)/C=C/c2cc(OC)c(OC)c(OC)c2)c1`, the GI50 is reported as 4 µM. `COc1ccc(CCC(O)CCc2ccc(OC)c(OC)c2)cc1OC` was tested, and the GI50 was > 50 µM. `COc1cc(/C=C/C(=O)/C=C/c2cc(OC)c(OCc3cn(CCCCCCCCCCNC(=O)OC(C)(C)C)nn3)c(OC)c2)cc(OC)c1OC` was tested, and the GI50 was 0.8 µM. `COc1ccc(/C=C/C(=O)/C=C/c2cc(OC)c(OC)c(OC)c2)cc1` was tested, and the GI50 was 3 µM. Work on `CCOC(C)Oc1c(OC)cc(/C=C/C(=O)/C=C/c2cc(OC)c(OC)c(OC)c2)cc1OC` (configuration not stated) yielded a GI50 of 1.5 µM. Work on `COc1cc(OC)c(/C=C/C(=O)/C=C/c2c(OC)cc(OC)cc2OC)c(OC)c1` yielded a GI50 of 2.3 µM. With `COc1ccc(/C=C/C(=O)/C=C/c2ccc(OC)c(OC)c2)cc1O` the GI50 was 1.5 µM. In the case of `COc1cccc(/C=C/C(=O)/C=C/c2cccc(OC)c2)c1`, the GI50 is reported as 9.1 µM. `COc1ccc(/C=C2\CCC/C(=C\c3ccc(OC)c(OC)c3)C2=O)cc1OC` was tested, and the GI50 was > 50 µM. Compound `COc1ccc(/C=C/C(=O)/C=C/c2ccc(OC)c(OC)c2)cc1` has a GI50 of 4 µM. In the case of `C=C1CC2CC(C1)/C(=C\c1ccc(OC)c(OC)c1)C(=O)/C2=C/c1ccc(OC)c(OC)c1`, the GI50 is reported as > 50 µM. Work on `C#CCOc1c(OC)cc(/C=C/C(=O)/C=C/c2cc(OC)c(OCOC)c(OC)c2)cc1OC` yielded a GI50 of 2.4 µM. `COc1cc(/C=C/C(=O)/C=C/c2cc(OC)cc(OC)c2)cc(OC)c1` was tested, and the GI50 was 2 µM. In the case of `COc1cc(/C=C/C(=O)/C=C/c2cc(OC)c(OCc3cn(CCCCCCCCCO)nn3)c(OC)c2)cc(OC)c1OC`, the GI50 is reported as 0.8 µM. In the case of `COc1cc(/C=C/C(=O)/C=C/c2cccc(OS(=O)(=O)C(F)(F)F)c2)cc(OC)c1OC`, the GI50 is reported as 2.4 µM. Work on `COc1cc(/C=C/C(=O)/C=C/c2cc(OC)c(OC)c(OC)c2)cc(OC)c1O` yielded a GI50 of 0.8 µM. For `CCCSC(CC(=O)/C=C/c1ccc(OC)c(OC)c1)c1ccc(OC)c(OC)c1` (configuration not stated), the GI50 was 22 µM. `COc1ccc(/C=C/C(=O)c2ccc(OC)c(OC)c2)cc1OC` was tested, and the GI50 was 7 µM.
